Data on nine compounds can be found in ChEMBL document CHEMBL1134217, “Addressing the stability of C-capped dipeptide efflux pump inhibitors that potentiate the activity of levofloxacin in Pseudomonas aeruginosa” (Bioorg Med Chem Lett, 2001).

Converted amounts (≈) assume the structure as drawn. Peptide text beside a SMILES is read from it. Some results are limits rather than exact numbers.

Data set [1] in a line: Stability in rat serum measured as % recovery at 1 min. It is filed as ADME. Particulars: read-out: Recovery. The gist of the method:
(§1)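 Compounds were incubated in rat serum at 37 °C, with a parallel incubation in H₂O as control. At each time point, 70% trichloroacetic acid and CH₃CN were added dropwise. Unchanged compound was quantified by HPLC and reported as % recovery, averaged from two or more experiments.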

The nature of data set [2]: Stability in rat serum measured as % recovery at 3 min. It is filed as ADME. The conditions noted are these: read-out: Recovery. The gist of the method: as §1
A short description of data set [3]: Stability in rat serum measured as % recovery at 5 min. Particulars: read-out: Recovery. The data set is classed as ADME. The gist of the method: as §1
The nature of data set [4]: Stability in rat serum measured as % recovery at 10 min. The conditions noted are these: read-out: Recovery. The data set is classed as ADME. The gist of the method:
as §1

The test system of data set [5] is Pseudomonas aeruginosa. Description: Minimum inhibitory concentration required to inhibit growth of PAM 1032 strain of Pseudomonas aeruginosa that over expresses MexAB-Opr M efflux pump. The data set is classed as functional. The gist of the method: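 Intrinsic antibacterial activity was checked by measuring the MIC of the efflux pump inhibitor alone, without levofloxacin, against P. aeruginosa PAM 1032, which overexpresses MexAB-OprM.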

Data set [6] concerns Pseudomonas aeruginosa. The data set can be described thus: Minimum concentration of compound required to reduce the MIC of levofloxacin 8-fold in PAM 1032 strain of Pseudomonas aeruginosa that over expresses MexAB-OprM efflux pump. The data set is classed as functional. The gist of the method: (§2)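 Levofloxacin MICs were measured on PAM 1032 (MexAB-OprM overexpressor) with and without efflux pump inhibitor. MPC₈ is the lowest inhibitor concentration that cuts the levofloxacin MIC 8-fold.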

For data set [7], the system named is Pseudomonas aeruginosa. The data set can be described thus: Compound was evaluated in PAM 1032 strain of Pseudomonas aeruginosa for its effect on levofloxacin ( 10 ug/mL) potentiation. It is filed as functional. The gist of the method: (§3)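 Levofloxacin MIC read against P. aeruginosa PAM 1032, a laboratory strain overexpressing the MexAB-OprM pump, with the efflux pump inhibitor held at fixed levels of […].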

The test system of data set [8] is Pseudomonas aeruginosa. Description: Compound was evaluated in PAM 1032 strain of Pseudomonas aeruginosa for its effect on levofloxacin ( 5 ug/mL) potentiation. The data set is classed as functional. The gist of the method: as §3
In data set [9] the test system is Pseudomonas aeruginosa. Description: Compound was evaluated in PAM 1032 strain of Pseudomonas aeruginosa for its effect on levofloxacin (20 ug/mL) potentiation. It is filed as functional. The gist of the method:
as §3

Data set [10] deals with Pseudomonas aeruginosa. The data set can be described thus: Compound was evaluated in PAM 1032 strain of Pseudomonas aeruginosa for its effect on levofloxacin (40 ug/mL) potentiation. The data set is classed as functional. The gist of the method: as §3
The test system of data set [11] is Pseudomonas aeruginosa. The data set can be described thus: Compound was evaluated in PAM 1032 strain of Pseudomonas aeruginosa for its effect on levofloxacin (ug/mL) potentiation. The data set is classed as functional. The gist of the method: as §3
Data set [12] can be described thus: Stability in rat serum measured as % recovery at 2 hr. The conditions noted are these: read-out: Recovery. It is filed as ADME. The gist of the method:
(§4)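 Incubated at 37 °C in rat serum for the stated time, in parallel with a water control. Samples quenched dropwise with 70% trichloroacetic acid plus acetonitrile, then analysed by HPLC. Value is % recovery of unchanged compound, averaged over two or more experiments. Phe-Arg-β-naphthylamine (MC-207,110) served as positive control.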

In data set [13] the test system is Pseudomonas aeruginosa. The data set can be described thus: Minimum concentration of compound required to reduce the MIC of levofloxacin 8-fold in PAM 1032 strain of Pseudomonas aeruginosa tha over expresses MexAB-Opr M efflux pump. The data set is classed as functional. The gist of the method: as §2
Data set [14] in a line: Stability in rat serum measured as % recovery at 3 mins. The data set is classed as ADME. Particulars: read-out: Recovery. The gist of the method: as §4
Data set [15] is described as follows: Stability in rat serum measured as % recovery at 5 mins. It is filed as ADME. Particulars: read-out: Recovery. The gist of the method: as §4
A short description of data set [16]: Stability in rat serum measured as % recovery at 10 mins. It is filed as ADME. Particulars: read-out: Recovery. The gist of the method: as §4

For orientation: MIC means the least concentration at which growth counts as inhibited. As for `NCCC[C@H](N)C(=O)N[C@@H](Cc1ccccc1)C(=O)Nc1ccc2ccccc2c1`, the remaining at 1 min in data set [1] came to 100%. In addition, the remaining at 0.05 h in data set [2] was determined as 87%. Further, the remaining at 5 min in [3] amounted to 76%. Besides, in [4], the remaining at 10 min was determined as 38%. In the data set with Pseudomonas aeruginosa [5], this compound gave an MIC of 512 µg/mL (≈ 1270 µM). The MPC in the data set on Pseudomonas aeruginosa [6] was found to be 10 µg/mL.
Consider `NCCC[C@H](N)C(=O)N[C@H](CCc1ccccc1)C(=O)Nc1cnc2ccccc2c1`, for which the MIC in the data set with Pseudomonas aeruginosa [7] worked out at 1 µg/mL; with Pseudomonas aeruginosa [8], 2 µg/mL; in the data set with Pseudomonas aeruginosa [9] it was 0.5 µg/mL; in the data set on Pseudomonas aeruginosa [10], 0.125 µg/mL; in the data set on Pseudomonas aeruginosa [11], 4 µg/mL. Also, in the data set with Pseudomonas aeruginosa [6], the MPC amounted to 20 µg/mL.
On to `NCCC[C@@H](N)C(=O)N[C@@H](CCc1ccccc1)C(=O)Nc1cnc2ccccc2c1`, for which the remaining at 1 min in data set [1] is 100%. Further, the remaining at 2 h in data set [12] was determined as 95%. Further, the remaining at 0.05 h in data set [2] was found to be 98%. For the same compound, the remaining at 5 min in data set [3] worked out at 98%. Further, the remaining at 10 min in data set [4] was 100%. For the same compound, the minimal inhibitory concentration (MIC) against Pseudomonas aeruginosa [5] was above 512 µg/mL; in the data set on Pseudomonas aeruginosa [7] it was 0.125 µg/mL; with Pseudomonas aeruginosa [8], 1 µg/mL; in the data set on Pseudomonas aeruginosa [9] it was 0.03 µg/mL; in the data set on Pseudomonas aeruginosa [10], 0.015 µg/mL; in the data set on Pseudomonas aeruginosa [11], 4 µg/mL. For the same compound, the MPC in the data set with Pseudomonas aeruginosa [13] and in the data set with Pseudomonas aeruginosa [6] was 10 µg/mL each time.
With `NCCC[C@H](NC(=O)[C@@H](N)Cc1ccccc1)C(=O)Nc1ccc2ccccc2c1`, in data set [1], the remaining at 1 min is 100%. For the same compound, the remaining at 0.05 h in [2] stood at 80%. Further, in [3], the remaining at 5 min was 64%. Also, in [4], the remaining at 10 min is 36%. Further, the MIC against Pseudomonas aeruginosa [5] was 512 µg/mL (≈ 1270 µM). The MPC with Pseudomonas aeruginosa [6] was found to be 5 µg/mL.
Turning to `N=C(N)NCCC[C@H](NC(=O)[C@@H](N)Cc1ccccc1)C(=O)Nc1ccc2ccccc2c1` [PABETAN] (HELM PEPTIDE1{F.R.[c1ccc2cc(N[*:1])ccc2c1]}$$$$V2.0), the remaining at 1 min in [1] is 100%. In [12], the remaining at 2 h is 0%. In [14], the remaining at 0.05 h was determined as 73%. Besides, the remaining at 5 min in data set [15] was 55%. In addition, the remaining at 10 min in [16] came to 25%. This compound also had an MIC in the data set on Pseudomonas aeruginosa [5] above 512 µg/mL. Moreover, the MPC in the data set with Pseudomonas aeruginosa [6] amounted to 10 µg/mL.
On to `NCCC[C@H](N)C(=O)N[C@@H](CCc1ccccc1)C(=O)Nc1cnc2ccccc2c1`, for which the MIC with Pseudomonas aeruginosa [7] came out at 0.5 µg/mL; in the data set with Pseudomonas aeruginosa [8], 4 µg/mL; with Pseudomonas aeruginosa [9], 0.06 µg/mL; in the data set on Pseudomonas aeruginosa [10] it was 0.015 µg/mL; with Pseudomonas aeruginosa [11], 4 µg/mL. Also, in the data set with Pseudomonas aeruginosa [6], the MPC came to 10 µg/mL.
Take `CN(C(=O)[C@@H](N)Cc1ccccc1)[C@@H](CCCN)C(=O)Nc1ccc2ccccc2c1.O=C(O)C(F)(F)F.O=C(O)C(F)(F)F`: the remaining at 1 min in data set [1] came to 100%. Moreover, the remaining at 0.05 h in data set [2] was determined as 99%. Moreover, the remaining at 5 min in data set [3] worked out at 100%. In addition, in data set [4], the remaining at 10 min turned out to be 97%. The MIC with Pseudomonas aeruginosa [5] came to 256 µg/mL. The MPC in the data set on Pseudomonas aeruginosa [6] turned out to be 5 µg/mL.
For `NCCC[C@H](NC(=O)[C@@H](N)CCc1ccccc1)C(=O)Nc1cnc2ccccc2c1`, the MIC in the data set on Pseudomonas aeruginosa [7] worked out at 0.06 µg/mL; in the data set on Pseudomonas aeruginosa [8], 1 µg/mL; in the data set on Pseudomonas aeruginosa [9], 0.03 µg/mL; in the data set with Pseudomonas aeruginosa [10] it was 0.03 µg/mL; with Pseudomonas aeruginosa [11], 4 µg/mL. Also, the MPC in the data set on Pseudomonas aeruginosa [6] is 10 µg/mL.
Consider `NCCC[C@@H](N)C(=O)N[C@H](CCc1ccccc1)C(=O)Nc1cnc2ccccc2c1`, for which the MIC came to 2 µg/mL in the data set on Pseudomonas aeruginosa [7]; 4 µg/mL with Pseudomonas aeruginosa [8]; 0.125 µg/mL in the data set on Pseudomonas aeruginosa [9]; 0.125 µg/mL with Pseudomonas aeruginosa [10]; 4 µg/mL in the data set with Pseudomonas aeruginosa [11]. In addition, the MPC in the data set with Pseudomonas aeruginosa [6] came out at 20 µg/mL.
